Data on eleven compounds can be found in ChEMBL document CHEMBL1140027, “Cycloalkanediamine derivatives as novel blood coagulation factor Xa inhibitors” (Bioorg Med Chem Lett, 2007).

The term IC50 denotes the concentration at which inhibition is half-maximal.

Sequence of Coagulation factor X (P00742 41-179 limits assumed): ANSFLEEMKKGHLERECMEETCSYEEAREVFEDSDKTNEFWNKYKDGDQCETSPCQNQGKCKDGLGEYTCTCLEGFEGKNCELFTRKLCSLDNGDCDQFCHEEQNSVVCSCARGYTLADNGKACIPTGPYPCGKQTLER
Sequence of Coagulation factor X (P00742 235-488 limits assumed): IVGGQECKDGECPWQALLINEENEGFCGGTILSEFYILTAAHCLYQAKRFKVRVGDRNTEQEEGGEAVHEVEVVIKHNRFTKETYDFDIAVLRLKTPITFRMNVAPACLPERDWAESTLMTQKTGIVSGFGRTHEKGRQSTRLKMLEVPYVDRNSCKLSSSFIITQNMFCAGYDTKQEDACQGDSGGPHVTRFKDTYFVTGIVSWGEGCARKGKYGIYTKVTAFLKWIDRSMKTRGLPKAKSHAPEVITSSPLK

One assay addresses Coagulation factor X (Homo sapiens, UniProt P00742). The assay can be described thus: Inhibition of human factor 10a after 10 seconds.
Regarding `CN1CCc2nc(C(=O)N[C@@H]3CCCCC[C@@H]3NC(=O)c3cc4cc(Cl)ccc4[nH]3)sc2C1`, the IC50 was 0.175 µM.

On to `CN1CCc2nc(C(=O)N[C@@H]3CCC[C@@H]3NC(=O)c3cc4cc(Cl)ccc4[nH]3)sc2C1`, for which the IC50 was found to be 0.118 µM.

`CN1CCc2nc(C(=O)N[C@@H]3CCC[C@H]3NS(=O)(=O)c3cc4cc(Cl)ccc4[nH]3)sc2C1` yielded an IC50 above 10 µM.

Compound `CN1CCc2nc(C(=O)N[C@@H]3C[C@@H]3NS(=O)(=O)c3cc4cc(Cl)ccc4[nH]3)sc2C1` (relative stereo) had an IC50 of 0.27 µM.

`CN1CCc2nc(C(=O)N[C@@H]3C[C@H]3NS(=O)(=O)c3cc4cc(Cl)ccc4[nH]3)sc2C1` (relative stereo) showed an IC50 above 10 µM.

As for `CN1CCc2nc(C(=O)N[C@@H]3CCC[C@@H]3NS(=O)(=O)c3cc4cc(Cl)ccc4[nH]3)sc2C1` (relative stereo), the IC50 is 3.2 µM.

For `CN1CCc2nc(C(=O)N[C@@H]3CCCC[C@@H]3NS(=O)(=O)c3cc4cc(Cl)ccc4[nH]3)sc2C1` (relative stereo), it took 4.4 µM to reach half-maximal inhibition (IC50).

With `CN1CCc2nc(C(=O)N[C@@H]3CCCC[C@H]3NS(=O)(=O)c3cc4cc(Cl)ccc4[nH]3)sc2C1` (relative stereo), the IC50 is above 10 µM.

For `CN1CCc2nc(C(=O)N[C@@H]3C[C@H]3NC(=O)c3cc4cc(Cl)ccc4[nH]3)sc2C1` (relative stereo), the IC50 was above 10 µM.

The compound `CN1CCc2nc(C(=O)N[C@@H]3CC[C@@H]3NC(=O)c3cc4cc(Cl)ccc4[nH]3)sc2C1` (relative stereo) came in with an IC50 of 0.265 µM.

In turn, `CN1CCc2nc(C(=O)N[C@@H]3CCCCCC[C@@H]3NC(=O)c3cc4cc(Cl)ccc4[nH]3)sc2C1` (relative stereo) had an IC50 above 1.4 µM.

Another assay relates to Plasma. The assay can be described thus: Anticoagulant potency in human plasma assessed as concentration required to double prothrombin time. Format: functional. The procedure, abridged: (§1)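 Prothrombin time in human or rat plasma on a microcoagulometer. Plasma (50 µL) mixed 1:1 with inhibitor or 4% DMSO/saline, incubated 1 min at 37 °C. Value is the concentration that doubles clotting time (PTCT2).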
Regarding `CN1CCc2nc(C(=O)N[C@@H]3CCC[C@@H]3NC(=O)c3cc4cc(Cl)ccc4[nH]3)sc2C1`, the Activity was found to be 9.6 µM.

For another assay, the target named is Prothrombin (Homo sapiens, UniProt P00734). The assay can be described thus: Inhibition of human factor 2a after 10 seconds. The procedure, abridged:
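Human thrombin (4 U/mL stock), inhibitor in 5% aqueous DMSO, in 0.1 M Tris–0.2 M NaCl–0.2% BSA pH 7.4. Chromogenic substrate S-2266 added, mixed 10 s at room temperature, OD/min read at 405 nm.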
As to `CN1CCc2nc(C(=O)N[C@@H]3CCC[C@@H]3NC(=O)c3cc4cc(Cl)ccc4[nH]3)sc2C1`, inhibition was half-maximal at 27 µM (IC50).

For another assay, the system named is Plasma. The assay can be described thus: Anticoagulant potency in rat plasma assessed as concentration required to double prothrombin time. Format: functional. The method in brief:
as §1
In the case of `CN1CCc2nc(C(=O)N[C@@H]3CCC[C@@H]3NC(=O)c3cc4cc(Cl)ccc4[nH]3)sc2C1`, the Activity is 17.2 µM.
